# ChEMBL document CHEMBL4689842, “EUbOPEN Chemogenomics Library wave 1” (2021)
# System: Fibroblast
# Experiment: Multiplex assay against human fibroblast
# Format: toxicity, cell-based
# Method in brief: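 At seeding, live cells were stained with Hoechst33342, BioTracker Green Microtubule Cytoskeleton Dye, MitoTracker Red and Annexin V Alexa Fluor 680. After compound addition they were imaged on a CQ1 microscope at 37°C and 5% CO2, and CellPathfinder machine-learning gating sorted them into Hoechst high-intensity objects or normal cells, with normal cells further split into healthy, pyknosed or fragmented nuclei and pyknosed cells into mitotic or apoptotic. Tubulin, mitochondrial-mass and membrane-permeability phenotypes are given as per cents of cells with healthy nuclei.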
# [1] = 12 h, 1 µM, compound concentration 1 uM, replicate 1
# [2] = 12 h, 1 µM, compound concentration 1 uM, replicate 2
# [3] = 12 h, 10 µM, compound concentration 10 uM, replicate 1
# [4] = 12 h, 10 µM, compound concentration 10 uM, replicate 2
# [5] = 24 h, 1 µM, compound concentration 1 uM, replicate 1
# [6] = 24 h, 1 µM, compound concentration 1 uM, replicate 2
# [7] = 24 h, 10 µM, compound concentration 10 uM, replicate 1
# [8] = 24 h, 10 µM, compound concentration 10 uM, replicate 2
# [9] = 48 h, 1 µM, compound concentration 1 uM, replicate 1
# [10] = 48 h, 1 µM, compound concentration 1 uM, replicate 2
# [11] = 48 h, 10 µM, compound concentration 10 uM, replicate 1
# [12] = 48 h, 10 µM, compound concentration 10 uM, replicate 2
smiles,measurement,setting,value
COc1cccc([C@@H](C)NCCCc2ccccc2Cl)c1.Cl [TECALCET HYDROCHLORIDE],Population Apoptotic (%),[1],55%
same,Population Fragmented Nuclei (%),[1],20%
same,Population Healthy Nuclei (%),[1],53%
same,Population Hoechst High Intensity Objects (%),[1],9%
same,Population Membrane Permeable-Phenotype (%),[1],22%
same,Population Mitochondria Different-Phenotype (%),[1],4%
same,Population Mitotic Cells (%),[1],44%
same,Population Normal (%),[1],90%
same,Population Pyknosed Nuclei (%),[1],25%
same,Population Tubulin-Different-Phenotype (%),[1],53%
same,Total Cell Count,[1],222
same,Population Apoptotic (%),[2],16%
same,Population Fragmented Nuclei (%),[2],10%
same,Population Healthy Nuclei (%),[2],81%
same,Population Hoechst High Intensity Objects (%),[2],10%
same,Population Membrane Permeable-Phenotype (%),[2],6%
same,Population Mitochondria Different-Phenotype (%),[2],20%
same,Population Mitotic Cells (%),[2],83%
same,Population Normal (%),[2],89%
same,Population Pyknosed Nuclei (%),[2],8%
same,Population Tubulin-Different-Phenotype (%),[2],18%
same,Total Cell Count,[2],70
same,Population Apoptotic (%),[3],62%
same,Population Fragmented Nuclei (%),[3],26%
same,Population Healthy Nuclei (%),[3],43%
same,Population Hoechst High Intensity Objects (%),[3],12%
same,Population Membrane Permeable-Phenotype (%),[3],11%
same,Population Mitochondria Different-Phenotype (%),[3],17%
same,Population Mitotic Cells (%),[3],37%
same,Population Normal (%),[3],87%
same,Population Pyknosed Nuclei (%),[3],29%
same,Population Tubulin-Different-Phenotype (%),[3],71%
same,Total Cell Count,[3],183
same,Population Apoptotic (%),[4],41%
same,Population Fragmented Nuclei (%),[4],7%
same,Population Healthy Nuclei (%),[4],75%
same,Population Hoechst High Intensity Objects (%),[4],5%
same,Population Membrane Permeable-Phenotype (%),[4],18%
same,Population Mitochondria Different-Phenotype (%),[4],90%
same,Population Mitotic Cells (%),[4],58%
same,Population Normal (%),[4],94%
same,Population Pyknosed Nuclei (%),[4],17%
same,Population Tubulin-Different-Phenotype (%),[4],96%
same,Total Cell Count,[4],83
same,Population Apoptotic (%),[5],56%
same,Population Fragmented Nuclei (%),[5],28%
same,Population Healthy Nuclei (%),[5],50%
same,Population Hoechst High Intensity Objects (%),[5],10%
same,Population Membrane Permeable-Phenotype (%),[5],26%
same,Population Mitochondria Different-Phenotype (%),[5],4%
same,Population Mitotic Cells (%),[5],43%
same,Population Normal (%),[5],89%
same,Population Pyknosed Nuclei (%),[5],21%
same,Population Tubulin-Different-Phenotype (%),[5],62%
same,Total Cell Count,[5],217
same,Population Apoptotic (%),[6],77%
same,Population Fragmented Nuclei (%),[6],8%
same,Population Healthy Nuclei (%),[6],80%
same,Population Hoechst High Intensity Objects (%),[6],8%
same,Population Membrane Permeable-Phenotype (%),[6],6%
same,Population Mitochondria Different-Phenotype (%),[6],6%
same,Population Mitotic Cells (%),[6],22%
same,Population Normal (%),[6],91%
same,Population Pyknosed Nuclei (%),[6],10%
same,Population Tubulin-Different-Phenotype (%),[6],12%
same,Total Cell Count,[6],95
same,Population Apoptotic (%),[7],61%
same,Population Fragmented Nuclei (%),[7],25%
same,Population Healthy Nuclei (%),[7],53%
same,Population Hoechst High Intensity Objects (%),[7],17%
same,Population Membrane Permeable-Phenotype (%),[7],13%
same,Population Mitochondria Different-Phenotype (%),[7],31%
same,Population Mitotic Cells (%),[7],38%
same,Population Normal (%),[7],82%
same,Population Pyknosed Nuclei (%),[7],21%
same,Population Tubulin-Different-Phenotype (%),[7],75%
same,Total Cell Count,[7],178
same,Population Apoptotic (%),[8],35%
same,Population Fragmented Nuclei (%),[8],8%
same,Population Healthy Nuclei (%),[8],70%
same,Population Hoechst High Intensity Objects (%),[8],8%
same,Population Membrane Permeable-Phenotype (%),[8],24%
same,Population Mitochondria Different-Phenotype (%),[8],91%
same,Population Mitotic Cells (%),[8],64%
same,Population Normal (%),[8],91%
same,Population Pyknosed Nuclei (%),[8],20%
same,Population Tubulin-Different-Phenotype (%),[8],92%
same,Total Cell Count,[8],97
same,Population Apoptotic (%),[9],54%
same,Population Fragmented Nuclei (%),[9],28%
same,Population Healthy Nuclei (%),[9],60%
same,Population Hoechst High Intensity Objects (%),[9],10%
same,Population Membrane Permeable-Phenotype (%),[9],19%
same,Population Mitochondria Different-Phenotype (%),[9],3%
same,Population Mitotic Cells (%),[9],45%
same,Population Normal (%),[9],89%
same,Population Pyknosed Nuclei (%),[9],10%
same,Population Tubulin-Different-Phenotype (%),[9],42%
same,Total Cell Count,[9],229
same,Population Apoptotic (%),[10],0%
same,Population Healthy Nuclei (%),[10],70%
same,Population Hoechst High Intensity Objects (%),[10],13%
same,Population Membrane Permeable-Phenotype (%),[10],13%
same,Population Mitochondria Different-Phenotype (%),[10],4%
same,Population Mitotic Cells (%),[10],100%
same,Population Normal (%),[10],87%
same,Population Pyknosed Nuclei (%),[10],1%
same,Population Tubulin-Different-Phenotype (%),[10],40%
same,Total Cell Count,[10],100
same,Population Apoptotic (%),[11],76%
same,Population Fragmented Nuclei (%),[11],46%
same,Population Healthy Nuclei (%),[11],45%
same,Population Hoechst High Intensity Objects (%),[11],21%
same,Population Membrane Permeable-Phenotype (%),[11],6%
same,Population Mitochondria Different-Phenotype (%),[11],16%
same,Population Mitotic Cells (%),[11],23%
same,Population Normal (%),[11],78%
same,Population Pyknosed Nuclei (%),[11],8%
same,Population Tubulin-Different-Phenotype (%),[11],60%
same,Total Cell Count,[11],207
same,Population Apoptotic (%),[12],0%
same,Population Fragmented Nuclei (%),[12],56%
same,Population Healthy Nuclei (%),[12],43%
same,Population Hoechst High Intensity Objects (%),[12],15%
same,Population Membrane Permeable-Phenotype (%),[12],0%
same,Population Mitochondria Different-Phenotype (%),[12],12%
same,Population Mitotic Cells (%),[12],100%
same,Population Normal (%),[12],84%
same,Population Pyknosed Nuclei (%),[12],0%
same,Population Tubulin-Different-Phenotype (%),[12],76%
same,Total Cell Count,[12],138
